Test results reported in ChEMBL document CHEMBL5523695, “Discovery of small molecule benzothiazole and indole derivatives tackling tau 2N4R and α-synuclein fibrils” (Bioorg Med Chem, 2024).
The source made the active and inactive calls. The calls are words filed in the database; no cut-off is given here.

Legend:
[1] = target: Alpha-synuclein (Homo sapiens) (UniProt P37840); experiment: Inhibition of alpha-syn (unknown origin) aggregation assessed as reduction in fluorescence by Thioflavin-T based fluorescence analysis relative to control; details: concentration not given here
Outline: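 Recombinant α-syn monomer (2 μM final, diluted from a 280 μM stock in 20 mM Tris-HCl pH 7.4) in 10 mM PBS pH 7.4 with 0.5 mM SDS and 300 mM NaCl, one glass bead per well. Compound 100 μM final, ThT 20 μM, 0.25% DMSO. Ex/em 440/485 nm, read every 20 min at 37 °C with shaking, 40–70 h. Triplicates. Plateau fluorescence as % of control, background-corrected.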

[2] = target: T1, Microtubule-associated protein tau (Homo sapiens, UniProt P10636); experiment: Inhibition of unfolded tau 2N4R (unknown origin) aggregation expressed in Escherichia coli Rosetta BL21 cells assessed as appearance of rounded structures at 100 uM measured after 72 hrs by TEM analysis
Outline: (§1)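 Recombinant tau 2N4R (6 μM) incubated with compound at 100 μM, or 0.25 % DMSO, in 10 mM PBS pH 7.4 for 72 h at 37 °C. Placed on Formvar-carbon copper grids for 1 min, rinsed, and negatively stained with 1 % uranyl acetate. TEM at 40k magnification, 100 kV.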

[3] = target: Alpha-synuclein (Homo sapiens) (UniProt P37840); experiment: Inhibition of recombinant alpha-Synuclein (unknown origin) aggregation assessed as reduction in fluorescence intensity by measuring residual activity at 100 uM measured every 20 mins for 40 to 70 hrs by Thioflavin T based fluorescence analysis relative to control; details: time 40-70 hrs
Outline: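 Recombinant α-syn (2 μM final) in 10 mM PBS pH 7.4 with 0.5 mM SDS and 300 mM NaCl. Compound at 100 μM final, ThT 20 μM, one borosilicate bead per well. Read at 37 °C every 20 min after 10 s shaking, ex 440/em 485 nm, for 40–70 h. Background was ThT plus 0.25 % DMSO without protein. Plateau fluorescence expressed as % of control, triplicates, mean ± SEM.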

[4] = target: Alpha-synuclein (Homo sapiens) (UniProt P37840); experiment: Inhibition of recombinant alpha-Synuclein (unknown origin) aggregation assessed as reduction in protein fibril formation at 100 uM measured after 68 hrs by TEM analysis
Outline: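 α-Syn (2 μM) samples taken from the ThT kinetic runs after about 68 h at 37 °C, compound at 100 μM, vehicle 0.25 % DMSO. Applied to Formvar-carbon copper grids for 1 min, washed, and stained with 1 % uranyl acetate for 1 min. Imaged by TEM at 40k magnification, 100 kV.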

[5] = target: T1, Microtubule-associated protein tau; experiment: Inhibition of unfolded tau 2N4R (unknown origin) aggregation expressed in Escherichia coli Rosetta BL21 cells assessed as reduction in formation of large dense accumulation of tau fibrils at 100 uM measured after 72 hrs by TEM analysis; outline: as §1
[6] = target: T1, Microtubule-associated protein tau; experiment: Inhibition of human tau 0N4R aggregation expressed in Escherichia coli Rosetta BL21 cells assessed as reduction in oligomer formation at 50 to 200 uM incubated for 10 mins in presence of 53W light exposure for 60 sec by PICUP assay; details: dose 50-200 µM
Outline: (§2)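 Tau 2N4R or 0N4R, expressed in-house from a pET30a construct in E. coli Rosetta BL21 and purified by heat step plus SP cation exchange, used at 10 μM in 10 mM phosphate buffer. Compound at 50, 100 and 200 μM. Ru(bpy)3 at 300 μM and APS at 6 mM, 60 s light exposure. Samples boiled at 95 °C for 10 min in reducing Laemmli buffer, then 16 % SDS-PAGE with Coomassie.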

[7] = (§3) Cytotoxicity against human M17D cells expressing doxycyclin-inducible alpha-syn-S3K::YFP inclusion-prone fusion protein assessed as reduction in cell confluency at 5 to 40 uM treated with compound starting from 24 hrs post plating followed by doxycyclin addition at 48 hrs and measured 96 hrs post plating by Incucyte-based analysis; assay type: toxicity; details: 72 h, dose 5-40 µM
Outline: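 Dox-inducible M17D-TR/αS-3K::YFP neuroblastoma cells seeded at 30,000 per well. Compound added 24 h after plating at 1.25–40 μM, with 0.1 % DMSO as vehicle. Dox at 1 μg/mL final was added at 48 h. At 96 h, Incucyte imaging gave confluence fold change vs vehicle. N = 2 independent experiments, 6–12 wells total. Mean ± SD, one-way ANOVA with Dunnett's test.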

[8] = target: Alpha-synuclein (Homo sapiens) (UniProt P37840); experiment: as §3, with “Inhibition of alpha-syn inclusion formation in” for “Cytotoxicity against”, “inclusions” for “cell confluency at 5 to 40 uM”; assay type: cell-based; details: time 72.0 hrs
Outline: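 M17D-TR/αS-3K::YFP cells seeded at 30,000 per well and dosed 24 h post-plating at 1.25–40 μM (vehicle 0.1 % DMSO). Transgene induced at 48 h with dox at 1 μg/mL final. At 96 h, Incucyte analysis of punctate YFP inclusions, expressed as fold change vs DMSO. Two independent experiments, 6–12 wells total, mean ± SD, Dunnett's post-hoc test.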

[9] = target: T1, Microtubule-associated protein tau; experiment: Inhibition of unfolded tau 2N4R (unknown origin) aggregation expressed in Escherichia coli Rosetta BL21 cells assessed as reduction in protein fibril formation at 100 uM measured after 72 hrs by TEM analysis; outline: as §1
[10] = target: T1, Microtubule-associated protein tau; experiment: Inhibition of unfolded tau 2N4R (unknown origin) aggregation expressed in Escherichia coli Rosetta BL21 cells assessed as reduction in short and fine needle like fibrils at 100 uM measured after 72 hrs by TEM analysis; outline: as §1
[11] = target: T1, Microtubule-associated protein tau; experiment: Inhibition of tau 2N4R (unknown origin) aggregation expressed in Escherichia coli Rosetta BL21 cells assessed as reduction in oligomer formation at 50 to 200 uM incubated for 10 mins in presence of 53W light exposure for 60 sec by PICUP assay; details: dose 50-200 µM; outline: as §2
[12] = target: T1, Microtubule-associated protein tau; experiment: Inhibition of arachidonic acid-induced full-length four-repeat tau 2N4R (unknown origin) aggregation measured upto 19 hrs by TEM analysis

T1 sequence (P10636 whole entry): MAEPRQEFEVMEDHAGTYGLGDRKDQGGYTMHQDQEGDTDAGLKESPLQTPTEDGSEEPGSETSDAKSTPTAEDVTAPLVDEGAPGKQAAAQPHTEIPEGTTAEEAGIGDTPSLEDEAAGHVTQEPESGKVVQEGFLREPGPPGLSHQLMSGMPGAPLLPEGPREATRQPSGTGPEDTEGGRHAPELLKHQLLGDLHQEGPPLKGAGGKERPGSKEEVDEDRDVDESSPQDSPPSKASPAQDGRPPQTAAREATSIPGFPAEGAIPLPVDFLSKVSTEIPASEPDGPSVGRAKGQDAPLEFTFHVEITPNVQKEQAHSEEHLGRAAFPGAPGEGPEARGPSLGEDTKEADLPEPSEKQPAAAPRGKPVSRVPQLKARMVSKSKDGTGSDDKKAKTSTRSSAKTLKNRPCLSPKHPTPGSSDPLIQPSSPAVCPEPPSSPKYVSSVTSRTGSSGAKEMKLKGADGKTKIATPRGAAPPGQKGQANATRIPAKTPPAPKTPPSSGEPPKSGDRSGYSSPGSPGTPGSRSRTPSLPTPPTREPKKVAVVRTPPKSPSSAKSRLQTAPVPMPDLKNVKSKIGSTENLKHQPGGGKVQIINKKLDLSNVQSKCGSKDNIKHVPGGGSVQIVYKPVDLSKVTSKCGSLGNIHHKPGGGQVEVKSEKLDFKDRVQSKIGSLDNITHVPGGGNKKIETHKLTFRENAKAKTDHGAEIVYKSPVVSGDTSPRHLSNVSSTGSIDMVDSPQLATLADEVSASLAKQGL

Work on `O=C(O[C@@H]1Cc2c(O)cc(O)cc2O[C@@H]1c1cc(O)c(O)c(O)c1)c1cc(O)c(O)c(O)c1` yielded an inhibition [1] of 90%.
For `O=C(Nc1ccc([N+](=O)[O-])cc1)Nc1ccc2cc[nH]c2c1`, the inhibition [2] was “Active”, the Activity [3] was 3.6% and the inhibition [4] was “Active”. The inhibition [5] was “Active”, the inhibition [6] was “inactive” and the Activity [7] was “Toxic”. The inhibition [8] was “Dose-Dependent Effect”, the inhibition [9] was “Active” and the inhibition [10] was “Active”. The inhibition [11] was “inactive”.
Molecule `CCC(/C=C1\Sc2ccc(OC)cc2N1CCO)=C\c1sc2ccc(OC)cc2[n+]1CCO` has an IC50 [12] of 0.3 µM.
